Reference: ChEMBL document CHEMBL4706516, “Development of dual inhibitors targeting pyruvate dehydrogenase kinases and human lactate dehydrogenase A: High-throughput virtual screening, synthesis and biological validation” (Eur J Med Chem, 2020)
Calls of active or inactive are those of the source. The calls are words filed in the database; no cut-off is given here.

Key:
[1] = Inhibition of pig PDK assessed as catalytic activity measured after 30 mins by microplate reader based assay; parameters: species or system Sus scrofa
In short: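 Pig PDC preincubated 30 min at 37 °C in Mops pH 7.20 buffer with EDTA, KCl, MgCl2, acetyl-CoA, NADH, DTT and NaF. Kinase reaction started by adding ATP-containing buffer with or without compound; ATP-free wells serve as no-PDK controls. Reaction run 3 min at 37 °C, then stopped with ADP and pyruvate. Remaining PDC activity measured at 340 nm in Tris pH 7.8 with TPP, NAD+, pyruvate and CoA. IC50 is the mean of three independent experiments.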

[2] = target: T1, L-lactate dehydrogenase A chain (Homo sapiens, UniProt P00338); test: Inhibition of LDHA (unknown origin) in presence of NADH and sodium pyruvate measured after 10 mins by enzymatic assay
In short: (§1)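 LDHA at 5 nM final in buffer of 150 mM Tris-HCl pH 7.4 with EDTA and 0.01% Tween-20, compounds in 1% DMSO. Reaction started with substrate solution, final NADH 0.06 mM and sodium pyruvate 0.2 mM. After 10 min at room temperature, plates read at 340 nm. Screening done at a single concentration of 10.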

[3] = tested on: A549; test: Antiproliferative activity against human A549 assessed as cell growth inhibition at 20 uM measured after 72 hrs by MTT assay; type: functional
In short: (§2)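 A549 cells grown in DMEM with 10% FBS and 1% penicillin/streptomycin, 5% CO2, humidified; exponential-phase cells used. Cells seeded at 2000/well, exposed to compound for 72 h, then MTT added and incubated 4 h before readout. Single-concentration screening at […]; EC50 values calculated from two independent experiments.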

[4] = organism: Sus scrofa; test: Inhibition of pig PDK assessed as catalytic activity at 10 uM by PDC assay
[5] = target: T1, L-lactate dehydrogenase A chain; test: Inhibition of LDHA (unknown origin) in presence of NADH and sodium pyruvate at 10 uM by enzymatic assay relative to parent compound; in short: as §1
[6] = tested on: A549; test: Anticancer activity against human A549 assessed as cell growth inhibition measured after 72 hrs by MTT assay; type: functional, cell-based; details: A549, 72 h; in short: as §2
[7] = tested on: A549; test: Metabolic modulatory effect in human A549 cells assessed as increase in oxygen consumption rate at 10 to 40 uM measured after 4 hrs by seahorse XF24 extracellular flux analyzer assay; type: functional, cell-based; details: dose 10-40 µM
[8] = tested on: A549; test: Metabolic modulatory effect in human A549 cells assessed as decrease in lactate formation measured after 4 hrs by Flex analyzer; type: functional, cell-based; details: dose 10-40 µM
In short: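 A549 cells, 2 × 10^5 per well, plated overnight, then treated at […] for 4 h at 37 °C. Medium collected and centrifuged 10 min at 10000 rpm to remove debris. Lactate in the medium measured on a Nova Bioprofile Flex analyzer.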

SMILES	IC50 [1] [µM]	IC50 [2] [µM]	also measured
CCOC(=O)C(=O)N1CCN(c2nc(C)c3c(c2C#N)CCCC3)CC1			inhibition [3]: inactive; inhibition [4]: 50%; inhibition [5]: Active
CC1(C)Cc2c(C#N)c(N3CCN(C(=O)C(=O)NCCO)CC3)nc(-c3ccccc3)c2CO1			inhibition [3]: inactive; inhibition [4]: 50%; inhibition [5]: Active
Cc1nc(N2CCN(C(=O)C(=O)NCCO)CC2)c(C#N)c2c1CCCC2			inhibition [3]: inactive; inhibition [4]: 50%; inhibition [5]: Active
CCOC(=O)C(=O)N1CCN(c2nc(-c3ccccc3)c3c(c2C#N)CC(C)(C)OC3)CC1			inhibition [3]: inactive; inhibition [4]: 50%; inhibition [5]: Active
COc1cccc(N2CCN(C(=O)COc3coc(C)cc3=O)CC2)c1			inhibition [3]: inactive; inhibition [4]: 50%; inhibition [5]: Active
Cc1occc(=O)c1OCC(=O)N1CCN(C(c2ccccc2)c2ccccc2)CC1	> 10	7.3	
CCOC(=O)C(=O)N1CCN(c2nc(C(C)C)c3c(c2C#N)CCC3)CC1			inhibition [3]: inactive; inhibition [4]: 50%; inhibition [5]: Active
CC(C)c1nc(N2CCN(C(=O)C(=O)NCCO)CC2)c(C#N)c2c1CCC2			inhibition [3]: inactive; inhibition [4]: 50%; inhibition [5]: Active
Cc1occc(=O)c1OCC(=O)N1CCN(c2ccccn2)CC1	> 10	> 10	
Cc1occc(=O)c1OCCN1CCN(C(=O)c2ccccc2)CC1	> 10	2.8	
Cc1occc(=O)c1OCC(=O)N1CCN(c2ccccc2F)CC1	> 10	> 10	
Cc1occc(=O)c1OCC(=O)N1CCN(c2ncccn2)CC1	> 10	> 10	
O=C(CN1C(=O)c2ccccc2N2C(=O)c3ccccc3C12)NCCNc1ncccn1 (stereo unspecified)			inhibition at 20 µM [3]: 50%; inhibition [4]: 50%; inhibition [5]: Active

Further lines, with some results ahead:

IC50 [1] [µM]	IC50 [2] [µM]	SMILES	also measured
> 10	> 10	Cc1occc(=O)c1OCCN1CCN(C(=O)C(Cl)Cl)CC1	
> 10	> 10	COc1cccc(C(=O)N2CCN(CCOc3c(C)occc3=O)CC2)c1	
5.1	4.7	Cc1occc(=O)c1OCCN1CCN(C(=O)c2ccc(C(F)(F)F)cc2)CC1	EC50 [6]: > 20 µM
3.9	2.7	Cc1occc(=O)c1OCCN1CCN(C(=O)c2ccc(Cl)cc2)CC1	EC50 [6]: > 20 µM
0.8	0.15	Cc1occc(=O)c1OCCN1CCN(C(=O)c2ccc(F)cc2)CC1	Activity [7]: Active; EC50 [6]: 13.2 µM; Activity [8]: Dose-dependent effect
1.8	> 10	Cc1occc(=O)c1OCC(=O)N1CCN(c2ccccc2)CC1	
0.8	6.9	Cc1occc(=O)c1OCC(=O)N1CCN(c2ccc([N+](=O)[O-])cc2)CC1	
5.9	3.4	Cc1occc(=O)c1OCCN1CCN(C(=O)c2ccccc2F)CC1	EC50 [6]: > 20 µM
> 10	> 10	Cc1ccccc1N1CCN(C(=O)COc2c(C)occc2=O)CC1	
9.1	5.9	Cc1occc(=O)c1OCC(=O)N1CCN(c2cccc(Cl)c2)CC1	EC50 [6]: 18.5 µM; inhibition at 20 µM [3]: 51%; inhibition [4]: 50%
1.6	0.7	Cc1occc(=O)c1OCCN1CCN(C(=O)c2ccco2)CC1	Activity [7]: Active; EC50 [6]: 15.7 µM; Activity [8]: Dose-dependent effect
> 10	7.7	Cc1cccc(C(=O)N2CCN(CCOc3c(C)occc3=O)CC2)c1	
3	> 10	Cc1occc(=O)c1OCCN1CCN(C(=O)c2ccccc2[N+](=O)[O-])CC1	
1.4	3.7	Cc1occc(=O)c1OCC(=O)N1CCN(c2ccc(F)cc2)CC1	
> 10	0.56	COc1ccc(N2CCN(C(=O)COc3c(C)occc3=O)CC2)cc1	
6.3	> 10	Cc1occc(=O)c1OCC(=O)N1CCN(c2ccccc2[N+](=O)[O-])CC1	
> 10	4.6	COc1cccc(N2CCN(C(=O)COc3c(C)occc3=O)CC2)c1	
> 10	> 10	COc1cc(OC)cc(N2CCN(C(=O)COc3c(C)occc3=O)CC2)c1	
8.1	> 10	Cc1cc(C)cc(N2CCN(C(=O)COc3c(C)occc3=O)CC2)c1	
1	> 10	Cc1occc(=O)c1OCC(=O)N1CCN(c2cccc(F)c2)CC1	
